From PubChem BioAssay
This is a sample that favours compounds with a hit; in the whole collection about 1.5% have one here.
PG9 binder – small molecules binding HIV-1 gp120 antibody PG9. TR-FRET gp120-PG9 antibody binding. inhibition, % at 6.7 µM. hit rate 0.43% among 360,000. AID 624416; in the data active = inhibition above about 8.5%
Rev-erbA mod – modulators of human Rev-erb alpha DNA binding | P20393 | Rev-erbα–FITC-DNA binding, fluorescence polarization, 90 min | activity, % at 10 µM | hit rate 0.79% among 370,000;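 active = activity above about 14%, limit read from the data; passing the limit was not always enough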;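 note: 0% = DMSO wells with 35 nM protein and 100% = DMSO wells with 750 nM protein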
NR2E3 ag-1 – agonists of human nuclear receptor NR2E3; GST-NR2E3/biotin-RetCOR TR-FRET, 1536-well; inhibition of corepressor binding, % at 4.78 µM; hit rate 0.12% among 320,000; AID 2300;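 active = percent inhibition above the cutoff of mean plus 3 SD of all tested compounds, set per screening campaign, cut at about 20% in these data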;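 note: 0% = DMSO wells and 100% = biotin wells as full block of FRET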
Target sequence (Q9Y5X4 whole entry, looked up): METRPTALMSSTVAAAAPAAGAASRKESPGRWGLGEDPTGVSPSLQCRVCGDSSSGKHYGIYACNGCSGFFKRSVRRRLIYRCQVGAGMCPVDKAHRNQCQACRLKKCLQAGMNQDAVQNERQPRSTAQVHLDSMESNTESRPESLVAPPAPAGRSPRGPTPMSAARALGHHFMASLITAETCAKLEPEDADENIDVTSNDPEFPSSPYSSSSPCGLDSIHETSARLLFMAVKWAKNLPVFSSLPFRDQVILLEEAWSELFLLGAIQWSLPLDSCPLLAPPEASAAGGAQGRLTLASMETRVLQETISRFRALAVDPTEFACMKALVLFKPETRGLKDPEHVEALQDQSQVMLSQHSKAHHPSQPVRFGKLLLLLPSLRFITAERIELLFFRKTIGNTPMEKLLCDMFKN
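System: GST-tagged NR2E3 plus biotinylated RetCOR corepressor; Amount: 1.35 nM GST-tagged NR2E3 final; Dosing: single nominal compound dose of 4.8 µM; Schedule: 5 h incubation at 4 °C; Technique: TR-FRET with europium anti-GST and streptavidin-D2, 340 nm excitation; Controls: biotin wells as high control, 0.6% DMSO wells as low control.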
NR2E3 ag-2 – human photoreceptor-specific nuclear receptor agonism; Q9Y5X4; CHO-S Gal4-NCOR/VP16-NR2E3 two-hybrid, luciferase; inhibition of corepressor binding, % at 3.98 µM; hit rate 0.35% among 360,000; AID 602229;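 active = inhibition above the mean of all tested compounds plus 3 SD, cut at about 70% in these data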;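 note: 0% = DMSO with NR2E3 transfected cells and 100% = cells lacking NR2E3 construct; higher means lower luciferase signal from less NR2E3 corepressor binding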
NR2E3 ag confirm – NR2E3 agonism confirmed in two-hybrid assay. shares compounds with NR2E3 ag-2. CHO-S mammalian two-hybrid NR2E3-NCOR, luciferase luminescence. inhibition, % at 3.98 µM. hit rate 51% among 2,300;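 active = average inhibition above a cutoff equal to the mean inhibition of all tested compounds plus one SD, cut at about 70% in these data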;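 note: 0% = DMSO in NR2E3 cells and 100% = DMSO in cells lacking NR2E3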
VP16 counter – GAL4-VP16 reporter inhibition in NR2E3 agonist counterscreen; CHO-S GAL4-VP16 luciferase reporter, luminescence; inhibition, % at 3.98 µM; hit rate 29% among 2,300; shares compounds with NR2E3 ag-2;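 active = mean inhibition above a cutoff equal to the average over all tested compounds plus one standard deviation, cut at about 70% in these data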;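 note: luciferase from a UAS reporter driven by GAL4-VP16 transactivation; 0% = DMSO with VP16-transfected cells and 100% = DMSO with cells lacking VP16; higher means less reporter light so more repression of VP16 activity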
Numbers without * were called inactive; / = no result given.

SMILES	PG9 binder	Rev-erbA mod	NR2E3 ag-1	NR2E3 ag-2	NR2E3 ag confirm	VP16 counter
Cc1ccc(C(=O)OCC(=O)c2cc(C)n(CC3CCCO3)c2C)cc1 (stereo not given)	-1	-5	-3	-26	/	/
FC(F)Sc1ccc(NC(=S)N2CCN(c3ccccn3)CC2)cc1	-2	3	/	61	87*	45
CCC(C(=O)NCCC(C)C)n1ccc2cc(S(=O)(=O)N3CCCCC3)ccc21 (stereo not given)	/	/	-1	60	49	47
CCn1cc(C(=O)NC2CCCc3c2cnn3-c2cccc(C)c2C)cn1 (stereo not given)	0	1	0	105*	95*	88*
Cc1cccc(C(=O)NNC(=S)NC(=O)c2ccccc2)c1	1	-5	-1	11	/	/
COc1c(O)cc2c(c1O)[C@H]1O[C@H](CO)[C@@H](O)[C@H](O)[C@@H]1OC2=O	/	-4	/	/	/	/
O=C(NC1CCCCCC1)c1cc2ccccc2oc1=O	-3	0	3	4	/	/
O=S1(=O)c2c(NCc3ccco3)cccc2Oc2ccccc2CN1Cc1cn(Cc2cccc(F)c2)nn1	/	0	/	/	/	/
Cc1ccc(C(=O)Nc2sc(C)c(-c3ccccc3)c2C(N)=O)cc1[N+](=O)[O-]	-2	6	1	54	56	16
COC(=O)[C@]12C[C@H](CC(=O)NCCc3ccccc3OC)C(=O)N(CCc3ccc(OC)c(OC)c3)C1=C[C@H](C1CCCC1)O[C@@H]2C	/	8	/	/	/	/
O=C(CCCN1C(=O)S/C(=C\c2ccccc2)C1=O)NNC(=O)c1ccccc1O	0	1	8	50	60	53
CCCCc1oc2ccc(NS(C)(=O)=O)cc2c1C(=O)c1ccc(OCCCN(CCCC)CCCC)cc1	/	-7	/	/	/	/
COC1=C(OC)C(=O)C(CCCCCCCCCCO)=C(C)C1=O	0	5	/	54	28	52
C=C1CC[C@H](O)C/C1=C/C=C1\CCCC2(C)C1CCC2C(C)CCCC(C)C (stereo not given in full)	/	6	/	/	/	/
COc1ccc(N2CCN(C(=O)c3ccc(NS(=O)(=O)c4cccc(F)c4)cc3)CC2)cc1	0	1	-2	19	/	/
O=C(Nc1nnc(-c2cccs2)o1)c1cc(-c2ccccc2)nc2ccccc12	-1	0	0	71*	99*	13
CN(Cc1ccc(F)cc1)C(=O)c1cccc(S(=O)(=O)N2CCN(c3ccc(F)cc3)CC2)c1	1	8	-2	60	38	30
Nc1ccccc1Nc1cc(-c2ccccc2)nn1-c1cccc(Cl)c1	-4	4	-6	1	/	/
O=C(Nc1ccccc1O)C(c1ccccc1)c1ccccc1	1	-7	2	70	83*	72*
Cn1c2ccccc2c(=O)c2c(=O)n(-c3ccc(F)cc3)c(-c3cccs3)nc21	2	2	1	-17	/	/
CN1Cc2nnn(Cc3ccccc3)c2-c2cc(N3CCCC3)ccc2S1(=O)=O	/	2	/	/	/	/
Cc1cc(C)nc(/N=C(\N)Nc2ccc(OCCC(C)C)cc2)n1	1	-2	3	53	70	58
O=C(c1ccccc1)c1coc2c1C(=O)c1ccccc1C2=O	2	-1	-2	-28	/	/
O=C(Nc1ccc(C(O)(C(F)(F)F)C(F)(F)F)cc1)c1ccc(F)cc1F	/	3	/	/	/	/
CCCCN(CCCC)c1ccc(C(=O)c2ccccc2C(=O)O)c(O)c1	-1	-2	-1	50	9	33
SMILES	PG9 binder	Rev-erbA mod	NR2E3 ag-1	NR2E3 ag-2	NR2E3 ag confirm	VP16 counter
COc1ccc([C@@H]2C[C@H]3[C@@H](CN2S(=O)(=O)c2ccccc2)C(=O)C[C@@H](c2cccc(Cl)c2)N3S(=O)(=O)c2ccc(C)cc2)cc1	/	/	/	62	72*	55
CCOC(=O)c1cnc(SCC(=O)Nc2cc(OC)ccc2OC)nc1N	2	-2	2	69	45	67
COCCn1c(C)cc(C(=O)COC(=O)c2cccnc2SC)c1C	0	5	/	-87	/	/
COc1ccc(NS(=O)(=O)c2ccc(C(=O)N3CCN(c4ccc(F)cc4)CC3)cc2)cc1	0	5	/	75*	74*	65
Cc1nc2ccc(NS(=O)(=O)c3ccc(C)c(C)c3)cc2s1	0	-2	2	81*	96*	80*
CC(OC(=O)OC1CCCCC1)OC(=O)C1=C(CSc2nnnn2CCN(C)C)CS[C@@H]2[C@H](NC(=O)Cc3csc(N)n3)C(=O)N12 (stereo not given in full)	/	-7	/	/	/	/
Cc1cc(C)cc(NC(=O)CSc2nc3ccccc3nc2N2CCCCC2)c1	0	-1	0	2	/	/
